High-throughput results from PubChem BioAssay.
This excerpt belongs to a sample that is enriched for hits.
697 NFkB inh: inhibitors of PMA/ionomycin-induced NF-kB reporter, 697 cells, primary screen, B-cell NF-kB inhibitor project, cell-based, luminescence, uHTS. 697 B-cell NF-kB luciferase reporter, 16 h. inhibition, % at 4 µM. hit rate 0.33% among 330,000. AID 435022, 2010; in the data active means inhibition above about 35%
UPR CHOP act: activators of apoptotic CHOP UPR arm, primary screen, cell-based, CHO-CHOP luciferase reporter, luminescence, uHTS; hit rate 0.34% among 330,000; UPR activation; percent of tunicamycin response over DMSO baseline; activation, % at 10 µM;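 active means at 10 µM dose, activation of 40% or more, normalized to positive control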;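 further: 100% = tunicamycin at 10 µg/mL and 0% = DMSO alone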
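Test system: CHO-CHOP cells, stable luciferase reporter of PERK-eIF2a-CHOP signalling | Quantity: 500 CHO-CHOP cells per well | Buffer or medium: F12 plus 10% serum | Compound dosing: 10 µM single point, 0.5% DMSO | Schedule: 6 h compound treatment, 37 °C | Signal: Luciferase luminescence | Control set: Tunicamycin high control, DMSO low control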
CHOP inhibitor: inhibitors of CHOP promoter induction, primary screen, cell-based, unfolded protein response, luciferase reporter; hit rate 3.8% among 220,000; inhibition, % at 10 µM; CHO-K1 CHOP-promoter luciferase, tunicamycin-induced, 15-18 h;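 active means compounds that reduced the stress-induced luciferase reporter signal by more than about 70% of percent inhibition, limit read from the data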;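 further: 0% = tunicamycin plus vehicle and 100% = wells without tunicamycin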
XBP1 UPR activ: activators of adaptive XBP1 UPR arm, primary screen, cell-based, CHO-XBP1 luciferase reporter, luminescence, uHTS; IRE1-XBP1 UPR activation; percent of tunicamycin response, DMSO as zero; activation, % at 20 µM; hit rate 0.33% among 330,000; AID 463104, 2010;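 active means versus positive control, 20 µM dose yields 30% or more activation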;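 further: 100% = tunicamycin at 10 µg/mL and 0% = DMSO only wells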
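Material: CHO-XBP1 cells stably carrying IRE1-XBP1-driven luciferase reporter / Amount: 1000 cells per well / Compound: 20 µM, 1% DMSO / Times: 6 h treatment, 37 °C / Detection: luciferase luminescence / Measure: % activation of reporter signal versus tunicamycin and DMSO controls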
Jurkat NFkB inh: inhibitors of induced NF-kB luciferase reporter, primary screen, TCR NF-kB activation inhibitor project, cell-based, luminescence, uHTS | Jurkat, PMA/ionomycin-induced NF-kB luciferase reporter | inhibition, % at 4 µM | hit rate 0.53% among 330,000; in the data active means inhibition above about 50%
Numbers without * were called inactive; x = no result shown.

SMILES	697 NFkB inh	UPR CHOP act	CHOP inhibitor	XBP1 UPR activ	Jurkat NFkB inh
COC(=O)c1ccc(/C=N/Nc2nc(C)c(C)s2)cc1	-196	7	-41	0	-138
Cc1cc(OCC(=O)Nc2ccc(S(=O)(=O)NC3=NCCCCC3)cc2)c(C(C)C)cc1Cl	-11	9	43	-2	-1
Cc1nn(S(=O)(=O)c2ccccc2)c(C)c1Sc1ccc([N+](=O)[O-])cc1	-17	3	80*	-2	9
CC(C)C1Cc2c(sc(NC(=S)NC(=O)c3ccccc3)c2C#N)CO1 (stereo not given)	-61	0	83*	1	-16
Cc1cc(C)c2nc(-c3ccccn3)cc(C(=O)NCCc3ccc(S(N)(=O)=O)cc3)c2c1	12	-2	89*	-3	4
Cc1ccnn1CCC(=O)N1CCCC(CCC(=O)N2CCN(c3ccccn3)CC2)C1 (stereo not given)	7	-2	7	-5	9
CCCc1nc2c(=O)n(C)c(=O)nc-2n(C)n1	x	x	104*	x	x
COc1ccc(OC)c(/C(O)=C/C(=O)C(=O)Nc2ccccc2OC)c1	-10	-1	75*	-1	-15
CS(=O)(=O)N(CC(=O)N1CCN(c2ccccc2)CC1)c1ccc(Cl)c(C(F)(F)F)c1	-16	0	76*	-1	4
Cc1nc(C)n(CCNS(=O)(=O)c2ccc(C)c(C)c2)n1	15	2	x	-6	6
O=C(CN(c1ccc(Cl)c(C(F)(F)F)c1)S(=O)(=O)c1ccccc1)N/N=C/c1cccc2c1OCCO2	1	1	73*	-2	5
O=c1oc2ccccc2c(N2CCCC2)c1CN1CCCC1	-12	2	21	-4	-5
COC(=O)c1ccc(CNC(=O)C2CCC(=O)N(CCN3CCOCC3)C2)cc1 (stereo not given)	2	0	x	0	-3
COc1ccc(S(=O)(=O)NC2CCCCC2)cc1C	14	-2	83*	-3	-8
CCOC(=O)Cn1nnc(-c2ccc(OCC(C)C)cc2)n1	-5	0	71*	1	0
CSc1ccccc1NC(=O)COc1ccc(Cl)cc1	-34	9	77*	2	-8
O=C1/C(=C/c2ccccn2)SC(=S)N1Cc1ccccc1	-4	1	15	0	0
Cc1cc(C(=O)COC(=O)c2cc(O)c3ccccc3c2O)c(C)n1CC1CCCO1 (stereo not given)	x	x	1	x	x
CCn1c(=O)c(C(=O)NC(C)C)c(O)c2ccccc21	0	0	72*	-1	-14
Cc1ccc(-n2c(N)c(C(=O)Nc3c(C)n(C)n(-c4ccccc4)c3=O)c3nc4ccccc4nc32)cc1C	3	8	91*	0	16
COc1cc([N+](=O)[O-])ccc1NC(=S)Nc1cc(C(=O)OC(C)C)cc(C(=O)OC(C)C)c1	17	15	85*	0	0
COc1cccc(/C(O)=C/c2nc3ccc(C(=O)NCCc4ccc(Cl)cc4)cc3[nH]c2=O)c1	x	x	83*	x	x
O=C(Nc1ccc2c(c1)OCO2)Nc1ccc2c(c1)OCO2	-113	5	19	4	-104
CC(=O)c1ccc(NC(=O)CN2C(=O)/C(=C/C=C/c3ccccc3)SC2=S)cc1	11	1	74*	0	13
COc1ccc(Cl)cc1Nc1nc(NCCO)nc(N2CCCC2)n1	-27	-1	74*	2	-17
SMILES	697 NFkB inh	UPR CHOP act	CHOP inhibitor	XBP1 UPR activ	Jurkat NFkB inh
O=C(CNc1ccc2ccccc2c1)N/N=C/c1ccc([N+](=O)[O-])o1	-11	-1	99*	-2	8
N#Cc1c(N)nc2c3c(sc(=N)c2c1N)NC(=O)CC3c1ccccc1 (stereo not given)	-5	6	11	25	4
COc1cccc(C2NC(=O)NC(O)(C(F)(F)F)C2C(=O)c2cccnc2)c1OC (stereo not given)	14	0	-5	0	11
O=S(=O)(O)c1nc2ccccc2[nH]1	19	-1	-19	-4	-8
COc1cc(/C=C2\SC(c3ccc(C)cc3)=NC2=O)ccc1O	20	-6	86*	-3	10
C/C(=N\Nc1ccccc1C(=O)O)c1ccncc1	-101	6	x	-2	-29
Clc1ccc(Cc2noc(-c3cccs3)n2)cc1	-38	3	87*	4	-53
CC(/C=C/C=C/c1ccccc1)=N/NC(=O)CNc1ccc(C)cc1	-10	4	82*	-3	-11
Cc1nc(NC(=O)/C=C/c2ccccc2)sc1C(=O)Nc1ccc(Cl)cc1	18	4	88*	5	10
Cc1ccc2c(c1)-n1c(nc3ccc(C)cc3c1=O)C(Cc1ccc(O)cc1)NC2=O (stereo not given)	-2	1	x	3	-6
COC(=O)c1sccc1NC(=O)c1cc(-c2cc(C)ccc2C)nc2ccccc12	-10	1	93*	0	8
COC(=O)c1sc(NC(=O)c2cc(-c3ccccc3)nc3ccccc23)c(C#N)c1C	21	8	75*	0	-6
O=C(Nc1cccc(Cl)c1Cl)C1CC(=O)N(c2ccc(Br)cc2)C1 (stereo not given)	12	0	78*	-2	3
CC1=C(C(=O)OC(C)C)C(c2ccccc2Cl)CC(=O)N1 (stereo not given)	-15	-1	76*	-4	-4
Cc1ccc2cc3cc(C(=O)N4CC(C)CC(C)C4)oc3nc2c1 (stereo not given)	-45	2	14	3	-36
CSc1nc(-c2ccc(Cl)cc2)nn1S(=O)(=O)c1ccc(Cl)cc1	-33	6	72*	0	-33
O=C(N/N=C1/CC(c2ccccc2)Oc2ccccc21)C1CC1 (stereo not given)	-8	1	93*	4	1
CCCCn1c(N)c(N(CC(C)C)C(=O)CSCc2c(C)noc2C)c(=O)[nH]c1=O	31	1	x	3	-10
Fc1ccc(NC(=S)N2CCN(c3ccccn3)CC2)cc1Cl	-9	-1	x	-3	-2
O=C(c1ccco1)n1nc(-c2ccccc2)nc1NCc1ccco1	-8	4	81*	5	-9
O=C(CN1CCN(Cc2ccc3c(c2)OCO3)CC1)Nc1ccc2[nH]c(=O)[nH]c2c1	16	0	x	-1	11
Cc1ccc(NC(=O)c2nc[nH]c2C(=O)N[C@H](C)c2ccccc2)cc1	-14	-1	x	3	5
CC(C)OC(=O)CSc1nnc(-c2ccccc2)n1N	-12	-3	-21	2	5
CCc1c(C)sc(NC(=O)c2cc(-c3ccc(O)cc3)on2)c1C#N	-7	1	-10	4	-3
c1ccc(-c2nnc3sc(CN4CCC5(CC4)OCCO5)cn23)cc1	-4	1	77*	0	7
